Assay results published in ChEMBL document CHEMBL4038284, “Synthesis of novel quinoline-based 4,5-dihydro-1H-pyrazoles as potential anticancer, antifungal, antibacterial and antiprotozoal agents” (Eur J Med Chem, 2017).
Values after ≈ are worked out from the molar mass of the structure shown. Active and inactive are the calls of the source. No cut-off for these calls is given here.

Tests used:
[1] = system: COLO 205; assay: Growth inhibition of human COLO205 cells at 10 uM incubated for 48 hrs by sulforhodamine B assay; type: functional, cell-based
How it was run: (§1)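 NCI 60-cell-line screen at a single 10 µM dose. Cells in RPMI-1640 with 5% FBS and 2 mM L-glutamine, pre-incubated 24 h, then treated for 48 h at 37 °C. TCA fixation, sulforhodamine B staining, absorbance at 515 nm. Percentage growth calculated against time-zero and untreated controls.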

[2] = system: UACC-257; assay: Growth inhibition of human UACC257 cells at 10 uM incubated for 48 hrs by sulforhodamine B assay; type: functional, cell-based
How it was run: (§2)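 NCI-60 single-dose screen at 10 µM for 48 h. Cells were grown in RPMI-1640 with 5% FBS and 2 mM L-glutamine and preincubated 24 h before compound. Time-zero plates were TCA-fixed at compound addition. After exposure, cells were TCA-fixed, stained with SRB and read at 515 nm. Percentage growth was calculated against time-zero and untreated-control absorbances.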

[3] = system: UO-31; assay: Growth inhibition of human UO31 cells at 10 uM incubated for 48 hrs by sulforhodamine B assay; type: functional, cell-based; how it was run: as §2
[4] = system: Candida albicans; assay: Growth inhibition of Candida albicans ATCC 10231 at 125 ug/ml incubated for 48 hrs under dark condition by broth microdilution method relative to control; type: functional; settings: ATCC 10231, 48 h, read-out: GI
How it was run: (§3)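 CLSI M27-A3 broth microdilution in RPMI-1640, DMSO ≤1%. Inoculum 1-5 × 10^3 CFU/mL. Incubated 48 h at 30 °C, dark. % inhibition = 100 − (OD405 test − sterility control)/(OD405 growth control − sterility control), with growth and sterility control wells. Triplicate.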

[5] = system: PC-3; assay: Growth inhibition of human PC3 cells at 10 uM incubated for 48 hrs by sulforhodamine B assay; type: functional, cell-based
How it was run: (§4)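 NCI 60-line panel, single 10 μM dose. Cells were grown in RPMI-1640 with 5% FBS and 2 mM L-glutamine and pre-incubated 24 h before compound addition (DMSO stock). Exposure was 48 h at 37 °C, 5% CO2. Cells were fixed with cold TCA (10% final), stained with 0.4% SRB, bound dye dissolved in 10 mM Tris base, A515 read. Growth was taken relative to time-zero and untreated control plates.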

[6] = system: Neisseria gonorrhoeae; assay: Antibacterial activity against beta lactamase positive Neisseria gonorrhoeae ATCC 31426 by oxidase test; type: functional
How it was run: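 Agar dilution MIC on GC agar with 1% isovitalex containing increasing compound concentrations. Plates inoculated with about 1×10^4 CFU (5 µL). MIC is the lowest concentration that inhibited growth, with growth confirmed by oxidase test. Run in duplicate, repeated at least three times.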

[7] = system: K562; assay: Growth inhibition of human K562 cells at 10 uM incubated for 48 hrs by sulforhodamine B assay; type: functional, cell-based; how it was run: as §4
[8] = system: SR; assay: Growth inhibition of human SR cells at 10 uM incubated for 48 hrs by sulforhodamine B assay; type: functional, cell-based; how it was run: as §2
[9] = system: Malme-3M; assay: Growth inhibition of human MALME-3M cells at 10 uM incubated for 48 hrs by sulforhodamine B assay; type: functional, cell-based; how it was run: as §4
[10] = system: MCF7; assay: Growth inhibition of human MCF7 cells at 10 uM incubated for 48 hrs by sulforhodamine B assay; type: functional, cell-based; how it was run: as §4
[11] = system: HL-60(TB); assay: Growth inhibition of human HL-60(TB) cells at 10 uM incubated for 48 hrs by sulforhodamine B assay; type: functional, cell-based
How it was run: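 NCI 60-line single-dose screen at 10 μM, 48 h. Cells in RPMI-1640 with 5% FBS and 2 mM L-glutamine at 37 °C, 5% CO2. Growth measured by TCA fixation and SRB staining (515 nm), relative to time-zero and untreated control wells.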

[12] = system: Cryptococcus neoformans; assay: Growth inhibition of Cryptococcus neoformans ATCC 32264 at 15.62 ug/ml incubated for 48 hrs under dark condition by broth microdilution method relative to control; type: functional; settings: ATCC 32264, 48 h, read-out: GI; how it was run: as §3
[13] = system: OVCAR-3; assay: Growth inhibition of human OVCAR3 cells at 10 uM incubated for 48 hrs by sulforhodamine B assay; type: functional, cell-based; how it was run: as §4
[14] = system: SW-620; assay: Growth inhibition of human SW620 cells at 10 uM incubated for 48 hrs by sulforhodamine B assay; type: functional, cell-based; how it was run: as §2
[15] = system: Klebsiella pneumoniae; assay: Antibacterial activity against ESBL positive Klebsiella pneumoniae ATCC 700603 after 24 hrs by resazurin dye based microdilution assay; type: functional; settings: Klebsiella pneumoniae, 700603, 24 h
How it was run: (§5)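 MIC taken as the lowest concentration giving visible inhibition and/or by resazurin (1 mg/mL). Gentamicin was the control. Run in duplicate, repeated at least three times.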

[16] = system: Staphylococcus aureus; assay: Antibacterial activity against methicillin-sensitive Staphylococcus aureus ATCC 25923 after 24 hrs by resazurin dye based microdilution assay; type: functional; settings: ATCC 25923, 24 h; how it was run: as §5
[17] = system: Pseudomonas aeruginosa; assay: Antibacterial activity against Pseudomonas aeruginosa ATCC 27853 after 24 hrs by resazurin dye based microdilution assay; type: functional; settings: ATCC 27853, 24 h; how it was run: as §5
[18] = system: Leishmania panamensis; assay: Antileshmanial activity against EpiR/GFP fused Leishmania panamensis MHOM/CO/87/UA140 intracellular amastigotes infected in human […] cells after 72 hrs by flow cytometric method; type: functional, cell-based; settings: MHOM/CO/87/UA140, 72 h
How it was run: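 PMA-treated U-937 cells (3 × 10^5 cells/mL) infected with stationary-phase GFP L. panamensis promastigotes (15:1), 3 h at 34 °C, then washed. After 24 h, compounds added at 50, 12.5, 3.125 and 0.78 µg/mL for 72 h at 37 °C. EC50 by Probit; triplicate, two experiments.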

[19] = system: HCC 2998; assay: Growth inhibition of human HCC2998 cells at 10 uM incubated for 48 hrs by sulforhodamine B assay; type: functional, cell-based; how it was run: as §1
[20] = system: CCRF-CEM; assay: Growth inhibition of human CCRF-CEM cells at 10 uM incubated for 48 hrs by sulforhodamine B assay; type: functional, cell-based; how it was run: as §1
[21] = system: Hs-578T; assay: Growth inhibition of human Hs578T cells at 10 uM incubated for 48 hrs by sulforhodamine B assay; type: functional, cell-based; how it was run: as §4
[22] = system: Candida albicans; assay: Growth inhibition of Candida albicans ATCC 10231 at 62.5 ug/ml incubated for 48 hrs under dark condition by broth microdilution method relative to control; type: functional; settings: ATCC 10231, 48 h, read-out: GI; how it was run: as §3
[23] = system: MDA-MB-435; assay: Growth inhibition of human MDA-MB-435 cells at 10 uM incubated for 48 hrs by sulforhodamine B assay; type: functional, cell-based; how it was run: as §4
[24] = system: NCI-H226; assay: Growth inhibition of human NCI-H226 cells at 10 uM incubated for 48 hrs by sulforhodamine B assay; type: functional, cell-based; how it was run: as §4
[25] = system: OVCAR-5; assay: Growth inhibition of human OVCAR5 cells at 10 uM incubated for 48 hrs by sulforhodamine B assay; type: functional, cell-based; how it was run: as §4
[26] = system: SF-539; assay: Growth inhibition of human SF539 cells at 10 uM incubated for 48 hrs by sulforhodamine B assay; type: functional, cell-based; how it was run: as §4
[27] = system: MDA-MB-468; assay: Growth inhibition of human MDA-MB-468 cells at 10 uM incubated for 48 hrs by sulforhodamine B assay; type: functional, cell-based; how it was run: as §4
[28] = system: UACC-62; assay: Growth inhibition of human UACC62 cells at 10 uM incubated for 48 hrs by sulforhodamine B assay; type: functional, cell-based; how it was run: as §2
[29] = system: OVCAR-4; assay: Growth inhibition of human OVCAR4 cells at 10 uM incubated for 48 hrs by sulforhodamine B assay; type: functional, cell-based; how it was run: as §4
[30] = system: M14; assay: Growth inhibition of human M14 cells at 10 uM incubated for 48 hrs by sulforhodamine B assay; type: functional, cell-based; how it was run: as §4

| SMILES | growth inhibition (GI) [1] | growth inhibition (GI) [2] | growth inhibition (GI) [3] | inhibition of growth at 125 µg/mL [4] [%] | growth inhibition (GI) [5] | MIC [6] [µg/mL] | growth inhibition (GI) [7] | growth inhibition (GI) [8] | growth inhibition (GI) [9] | growth inhibition (GI) [10] | growth inhibition (GI) [11] | inhibition of growth at 15.62 µg/mL [12] [%] | growth inhibition (GI) [13] | growth inhibition (GI) [14] | MIC [15] [µg/mL] | MIC [16] [µg/mL] | MIC [17] [µg/mL] | EC50 [18] [µg/mL] | growth inhibition (GI) [19] | growth inhibition (GI) [20] | further results |
| --- | --- | --- | --- | --- | --- | --- | --- | --- | --- | --- | --- | --- | --- | --- | --- | --- | --- | --- | --- | --- | --- |
| O=CN1N=C(c2ccc(Cl)cc2)CC1c1cccc(Nc2ccnc3cc(Cl)ccc23)c1 (stereo not given) | Active | Active | Active | 35.7 | Active | > 1000 | Active | Active | Active | Active | Active | 44 | Active | Active | > 1000 | > 1000 | > 1000 | 281 (≈ 609 µM) | Active | Active | growth inhibition (GI) [21]: Active; inhibition of growth at 62.5 µg/mL [22]: 28.2%; growth inhibition (GI) [23]: Active; growth inhibition (GI) [24]: Active; growth inhibition (GI) [25]: Active; growth inhibition (GI) [26]: Active; growth inhibition (GI) [27]: Active; growth inhibition (GI) [28]: Active; growth inhibition (GI) [29]: Active; growth inhibition (GI) [30]: Active |
| Clc1ccc(C2=NN(c3ccc(Cl)cc3)C(c3cccc(Nc4ccnc5cc(Cl)ccc45)c3)C2)cc1 (stereo not given) | inactive | inactive | inactive | 19.9 | inactive | > 1000 | inactive | inactive | inactive | inactive | inactive | 23.1 | inactive | inactive | > 1000 | > 1000 | > 1000 | 91.4 (≈ 168 µM) | inactive | inactive | growth inhibition (GI) [21]: inactive; inhibition of growth at 62.5 µg/mL [22]: 11.8%; growth inhibition (GI) [23]: inactive; growth inhibition (GI) [24]: inactive; growth inhibition (GI) [25]: inactive; growth inhibition (GI) [26]: inactive; growth inhibition (GI) [27]: inactive; growth inhibition (GI) [28]: inactive; growth inhibition (GI) [29]: inactive; growth inhibition (GI) [30]: inactive |
| COc1ccc(C2=NN(c3ccc(Cl)cc3)C(c3cccc(Nc4ccnc5cc(Cl)ccc45)c3)C2)cc1 (stereo not given) | inactive | inactive | inactive | 1.92 | inactive | > 1000 | inactive | inactive | inactive | inactive | inactive | 12.6 | inactive | inactive | > 1000 | > 1000 | > 1000 | 27.7 (≈ 51.4 µM) | inactive | inactive | growth inhibition (GI) [21]: inactive; inhibition of growth at 62.5 µg/mL [22]: 5.46%; growth inhibition (GI) [23]: inactive; growth inhibition (GI) [24]: inactive; growth inhibition (GI) [25]: inactive; growth inhibition (GI) [26]: inactive; growth inhibition (GI) [27]: inactive; growth inhibition (GI) [28]: inactive; growth inhibition (GI) [29]: inactive; growth inhibition (GI) [30]: inactive |
| Clc1ccc(C2=NN(c3cc(Cl)cc(Cl)c3)C(c3cccc(Nc4ccnc5cc(Cl)ccc45)c3)C2)cc1 (stereo not given) | inactive | inactive | inactive | 31.5 | inactive | > 1000 | inactive | inactive | inactive | inactive | inactive | 0 | inactive | inactive | > 1000 | > 1000 | > 1000 | 12 (≈ 20.8 µM) | inactive | inactive | growth inhibition (GI) [21]: inactive; inhibition of growth at 62.5 µg/mL [22]: 13.8%; growth inhibition (GI) [23]: inactive; growth inhibition (GI) [24]: inactive; growth inhibition (GI) [25]: inactive; growth inhibition (GI) [26]: inactive; growth inhibition (GI) [27]: inactive; growth inhibition (GI) [28]: inactive; growth inhibition (GI) [29]: inactive; growth inhibition (GI) [30]: inactive |
| COc1ccc(C(=O)/C=C/c2cccc(Nc3ccnc4cc(Cl)ccc34)c2)cc1 | Active | Active | Active | 46.8 | Active | > 1000 | Active | Active | Active | Active | Active | 5.01 | Active | Active | > 1000 | > 1000 | > 1000 | 2.65 (≈ 6.39 µM) | Active | Active | growth inhibition (GI) [21]: Active; inhibition of growth at 62.5 µg/mL [22]: 41.1%; growth inhibition (GI) [23]: Active; growth inhibition (GI) [24]: Active; growth inhibition (GI) [25]: Active; growth inhibition (GI) [26]: Active; growth inhibition (GI) [27]: Active; growth inhibition (GI) [28]: Active; growth inhibition (GI) [29]: Active; growth inhibition (GI) [30]: Active |
